Here are results for 2 compounds from ChEMBL document CHEMBL3603837, “Indole Glucocorticoid Receptor Antagonists Active in a Model of Dyslipidemia Act via a Unique Association with an Agonist Binding Site” (J Med Chem, 2015).

Series [1] can be described thus: Clearance in rat at 1 mg/kg, iv. It is filed as ADME, organism-based. The note with it: in vivo.
Series [2] has as its system Rattus norvegicus. Description: Prevention of atypical antipsychotic quetiapine associated weight gain in Wistar rat at 10 mg/kg, po for 14 days. It is filed as functional, organism-based. The method, boiled down: (§1)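 Prophylactic protocol in lean female Wistar rats (n = 9−10 per group). A dose response of test compound was given orally together with quetiapine at a fixed 10 mg/kg, concurrently for 14 days.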

Series [3] in a line: Half life in rat at 3 mg/kg, po. It is filed as ADME, organism-based. Conditions: in vivo.
In series [4] the test system is Syrian golden hamster. Briefly: Reduction in LDL level in high fat and high cholesterol diet fed Syrian golden hamster at 30 mg/kg, po qd for 14 days. Conditions: Mesocricetus auratus, 336 h. It counts as functional. The method, boiled down: (§2)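 Groups of Syrian golden hamsters (n = 6) kept on a high fat, high cholesterol diet for 14 days, dosed orally at 30 mg/kg once daily. Plasma HDL and LDL compared against untreated HFHC controls; mean with standard errors.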

The nature of series [5]: AUC in rat at 3 mg/kg, po. It is filed as ADME, organism-based. Conditions: in vivo.
Series [6] can be described thus: AUC in rat at 1 mg/kg, iv. It counts as ADME, organism-based. Conditions: in vivo.
A short description of series [7]: Oral bioavailability in rat at 3 mg/kg. The note with it: in vivo. It counts as ADME, organism-based.
A short description of series [8]: Cmax in rat at 3 mg/kg, po. It counts as ADME, organism-based. Set-up: dose 3 mg/kg, route oral. The note with it: in vivo.
Series [9] is described as follows: Half life in rat at 1 mg/kg, iv. It counts as ADME, organism-based. Conditions: in vivo.
For series [10], the system named is Syrian golden hamster. Description: Increase in HDL level in high fat and high cholesterol diet fed Syrian golden hamster at 30 mg/kg, po qd for 14 days. It counts as functional, Mesocricetus auratus. The method, boiled down:
as §2

The nature of series [11]: Volume of distribution at steady state in rat at 1 mg/kg, iv. It counts as ADME, organism-based. Conditions: in vivo, read-out: Vdss.
Series [12] concerns Rattus norvegicus. Description: Toxicity in Wistar rat model of atypical antipsychotic quetiapine-induced weight gain assessed as effect on food intake at 10 mg/kg, po for 14 days. It counts as organism-based. The note with it: in vivo, 336 h. The procedure, abridged:
as §1

Series [13] in a line: Tmax in rat at 3 mg/kg, po. It is filed as ADME, organism-based. Conditions: in vivo.
Series [14] deals with T1, Glucocorticoid receptor (Homo sapiens) (UniProt P04150).
T1 sequence (whole entry): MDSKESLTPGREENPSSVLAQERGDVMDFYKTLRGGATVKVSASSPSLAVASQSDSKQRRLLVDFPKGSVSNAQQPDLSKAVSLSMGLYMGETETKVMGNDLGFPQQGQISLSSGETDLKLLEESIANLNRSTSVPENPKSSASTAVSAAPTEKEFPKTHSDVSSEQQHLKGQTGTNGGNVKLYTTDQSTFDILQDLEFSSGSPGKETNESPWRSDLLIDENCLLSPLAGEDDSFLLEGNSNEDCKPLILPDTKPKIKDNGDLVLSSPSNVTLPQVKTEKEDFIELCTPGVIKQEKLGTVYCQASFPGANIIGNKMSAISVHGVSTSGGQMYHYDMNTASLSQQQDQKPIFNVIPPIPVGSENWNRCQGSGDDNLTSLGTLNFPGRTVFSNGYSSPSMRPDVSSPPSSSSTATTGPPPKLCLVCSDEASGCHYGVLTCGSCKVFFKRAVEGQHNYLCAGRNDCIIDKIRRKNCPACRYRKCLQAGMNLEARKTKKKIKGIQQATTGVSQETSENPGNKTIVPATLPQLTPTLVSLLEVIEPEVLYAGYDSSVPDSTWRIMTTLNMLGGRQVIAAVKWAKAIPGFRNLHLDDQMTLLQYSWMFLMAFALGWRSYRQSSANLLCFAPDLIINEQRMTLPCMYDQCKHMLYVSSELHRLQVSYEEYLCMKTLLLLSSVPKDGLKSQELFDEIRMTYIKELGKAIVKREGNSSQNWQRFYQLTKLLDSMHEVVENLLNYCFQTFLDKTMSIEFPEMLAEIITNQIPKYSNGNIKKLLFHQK
Briefly: Displacement of [3H]-dexamethasone from human glucocorticoid receptor expressed in HEK293 cells at 10 uM by scintillation counting based radioligand competition binding assay. It is filed as cell-based. The procedure, abridged: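 Competition binding with 0.3 nM [3H]-dexamethasone and 20 μg 293-GR lysate per well; nonspecific binding defined with 0.5 μM dexamethasone. Incubated overnight at 4 °C, free ligand removed with charcoal–dextran, then scintillation counting. Percent inhibition at 10 μM was calculated.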
In general terms: Displacement assays read how much labelled ligand stays bound in the presence of the test substance.

The source made the active and inactive calls. No cut-off for these calls is given here.

In general, clearance refers to the rate of elimination divided by the concentration. A low value points to inefficient removal. The half-life is the time in which the quantity being followed falls by half. Read a high half-life as slow decline. Broadly, the inhibition in vivo is the relative decrease from the control value, in per cent. Read a high inhibition in vivo as a response far below the control. A word on the AUC: it is the area under the concentration-time curve, a measure of exposure. The low end stands for less exposure, the high end for more exposure. For orientation: bioavailability means dose-corrected exposure relative to a reference, in per cent. One may read the Cmax as the peak of the concentration-time curve. A word on the Tmax: it is the time from dosing to the highest level. Turning to `COc1cc(F)ccc1-c1c(CN(C)Cc2ccccc2)[nH]c2c(NS(C)(=O)=O)cc(C(C)C)cc12`, the clearance in series [1] is 58.2 mL/min/kg. For the same compound, the inhibition entry in the series on Rattus norvegicus [2] is “Active”. The half-life is 3.31 h in series [3] and 3.96 h in [9]. Also, in the series on Syrian golden hamster [4], the inhibition in vivo at 30 mg/kg stood at 74%. Also, the AUC in series [5] is 488 ng·h/mL; in series [6], 315 ng·h/mL. In addition, in [7], the bioavailability turned out to be 51.9%. This compound came in with a maximum concentration (Cmax) in [8] of 63.3 ng/mL. Moreover, the Activity in the series on Syrian golden hamster [10] is given as 73%; with Rattus norvegicus [12], “Non-toxic”. Further, the Vd in [11] turned out to be 13.8 L/kg. Moreover, in [13], the Tmax is 4 h.
On to `COc1cc(F)ccc1-c1c(CN(C)Cc2ccccc2)[nH]c2c(N)cc(F)cc12`, for which the result in series [14] was inactive.
